According to PubChem BioAssay:
Active and inactive are the calls of the source.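 Rule for the calls, unless noted: active = visual image review flags a hit and inhibition of aggregation exceeds 20%; inconclusive = visual hit but inhibition at or below 20%; inactive = no hit on visual image review.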

Assays:
[1] = inhibitors of TNFa-induced NFkB p65 translocation, primary screen, imaging, HUVEC, MLSMR starter and 10KST1 sets (AID 438;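 active = inhibition above 20% together with a positive visual image hit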;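 note: compound added about 3h40 before a 20 min TNFalpha stimulation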;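 for inhibition: signal is the nuclear over cytoplasmic p65 intensity ratio per well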); conditions: HUVEC TNFa-induced p65 nuclear translocation; cell count: measured here: nuclei count (cytotoxicity indicator), at 2.08 µM; inhibition: at 2 µM, stronger effect = higher value, 0% TNFa-plus-vehicle, 100% no-TNFa wells
[2] = inhibitors of mutant huntingtin aggregation, primary screen, imaging, exon1htt(103Q)mCFP cells, high-content imaging (AID 483); conditions: exon1htt(103Q)mCFP cell line, aggregate imaging, at 2 µM; inhibition of aggregation: stronger effect = higher value; nuclei count: measured here: cell count, toxicity;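 note: compound exposure lasted 3 days before fixation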;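 for nuclei count: percent of the per-plate median nuclei count of sample wells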
[3] = inhibitors of E-selectin induction by TNFa, primary screen, imaging, HUVEC, immunofluorescence, MLSMR starter and 10KST1 sets (AID 487;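 active = visually confirmed hit in the image check and inhibition above 20%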;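 for inhibition: signal is fraction of cell area covered by stained E-selectin grains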;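 for nuclei count: 100% = median nuclei count of all wells on the same plate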); conditions: HUVEC TNFalpha-induced E-selectin immunofluorescence imaging, at 2 µM; inhibition: stronger effect = higher value; nuclei count: measured here: cell number, toxicity
[4] = target: Voltage-gated potassium channel subunit beta-2 (Rattus norvegicus) (UniProt P62483); experiment: KvBeta enzyme negative modulators, primary screen, biochemical, NADPH fluorescence (AID 622;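 active = fluorescence slope higher than the sample average by over 3 SD, cut at about -0.22 in these data, passing the limit was not always enough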;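 note: slope of raw intensity against log time taken from 70 to 1610 s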); conditions: recombinant KvBeta, 4-cyanobenzaldehyde reduction, at 10 µM, stronger effect = higher value
[5] = target: Voltage-gated potassium channel subunit beta-2 (Rattus norvegicus) (UniProt P62483); experiment: KvBeta positive modulators, primary screen, biochemical, NADPH fluorescence (AID 623;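 active = NADPH fluorescence slope more negative than the mean of all samples by about 3 SD, 99.7% confidence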;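 note: fluorescence intensity change per second fitted from 20 to 320 s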); conditions: Recombinant KvBeta, NADPH fluorescence decrease slope, 10 min; at 10 µM; stronger effect = lower value
[6] = target: Muscarinic acetylcholine receptor M4 (Homo sapiens) (UniProt P08173); experiment: compounds altering M4/GIRK thallium flux, either direction, primary screen, M4 allosteric agonist project, cell-based, HEK293 M4/GIRK, BTC-AM (AID 625;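 active = fluorescence slope after compound addition differing from the mean of all tested samples at 99.7% confidence, mostly higher but some lower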;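 note: thallium influx through GIRK channels coupled to M4 in HEK293 cells with BTC-AM dye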); conditions: at 10 µM, actives lie on both sides
Outline: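 Material – HEK293 cells with M4 receptor and GIRK channels · Buffer or medium – pH 7.3 thallium assay buffer · Doses – one dose, 10 µM final · Timing – cells overnight at 37 °C, BTC-AM loading 1 h, reads 2 min total · Measured by – kinetic fluorescence with BTC-AM dye · Controls – carbachol and DMSO controls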

[7] = inhibitors of Sendai virus-induced IRF3 signaling, primary screen, TLR/RLR signaling modifier project, cell-based, Sendai virus stimulus, luciferase, 10K MLSCN set (AID 602276;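 active = inhibition at or above 50% at 10 µM; inactive = inhibition below 50%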;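 note: firefly luciferase from ISG56 promoter only with Renilla not read in this screen; 0% = Sendai virus plus DMSO and 100% = medium plus DMSO without virus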); conditions: HEK293 RL24 IRF3 luciferase reporter, at 10 µM, stronger effect = higher value
[8] = inhibitors of poly I:C-induced TLR3 signaling, primary screen, cell-based, poly I:C stimulus, luciferase, 10K MLSCN set (AID 602277;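 active = inhibition of the reporter signal at or above 50%; inactive = inhibition below 50%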); conditions: HEK293-TLR3 RL24 IRF3 luciferase reporter, at 10 µM, stronger effect = higher value
[9] = target: Alpha-2C adrenergic receptor (Homo sapiens) (UniProt P18825); experiment: modulators of alpha2C/GIRK thallium flux, primary screen, cell-based, HEK293 alpha2C/GIRK1/2 (AID 624;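 active = fluorescence slope after compound addition differing from the mean of all screened samples at 99.7% confidence, in either direction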;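 note: slope of fluorescence ratio to pre-addition baseline per second over 15 to 24 s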); conditions: thallium flux BTC fluorescence, at 10 µM, actives lie on both sides
[10] = inhibitors of larval lipid processing in zebrafish, primary screen, whole organism, PED6 fluorescence, gall bladder and intestine (AID 686;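 active = a full or partial loss of lipid-probe fluorescence in the fish gall bladder, intestine or both, judged by eye; inactive = no fluorescence loss, or compound toxic to the fish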;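 note: larvae 5 to 7 days old with five fish per well; signal comes from phospholipase A2 cleavage of quenched PED6 carried via bile; overnight exposure to compound and PED6 before scoring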); conditions: Zebrafish larvae PED6 lipid processing, fluorescence scoring; screened at 20 µM (by protocol)
Outline: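 system = live zebrafish larvae aged 5-7 days, whole organism | probe or stimulus = ingested quenched lipid PED6 at 100 nM | doses = 20 µM single dose | timing = overnight exposure | detection = fluorescence microscopy with visual scoring of gall bladder and intestine | read-out = visual per-well fluorescence inhibition score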

Voltage-gated potassium channel subunit beta-2 (Rattus norvegicus), sequence (P62483 whole entry, looked up): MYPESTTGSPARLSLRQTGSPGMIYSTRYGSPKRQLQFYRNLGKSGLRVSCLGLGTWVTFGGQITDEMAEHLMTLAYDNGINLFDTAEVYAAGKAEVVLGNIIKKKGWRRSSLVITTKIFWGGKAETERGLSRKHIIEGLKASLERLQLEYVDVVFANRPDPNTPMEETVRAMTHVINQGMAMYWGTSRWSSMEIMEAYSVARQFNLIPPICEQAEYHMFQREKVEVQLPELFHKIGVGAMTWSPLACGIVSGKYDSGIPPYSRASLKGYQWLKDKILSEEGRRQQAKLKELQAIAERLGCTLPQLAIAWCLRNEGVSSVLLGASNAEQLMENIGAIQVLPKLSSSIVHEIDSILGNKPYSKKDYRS
Muscarinic acetylcholine receptor M4 (Homo sapiens), sequence (P08173 whole entry, looked up): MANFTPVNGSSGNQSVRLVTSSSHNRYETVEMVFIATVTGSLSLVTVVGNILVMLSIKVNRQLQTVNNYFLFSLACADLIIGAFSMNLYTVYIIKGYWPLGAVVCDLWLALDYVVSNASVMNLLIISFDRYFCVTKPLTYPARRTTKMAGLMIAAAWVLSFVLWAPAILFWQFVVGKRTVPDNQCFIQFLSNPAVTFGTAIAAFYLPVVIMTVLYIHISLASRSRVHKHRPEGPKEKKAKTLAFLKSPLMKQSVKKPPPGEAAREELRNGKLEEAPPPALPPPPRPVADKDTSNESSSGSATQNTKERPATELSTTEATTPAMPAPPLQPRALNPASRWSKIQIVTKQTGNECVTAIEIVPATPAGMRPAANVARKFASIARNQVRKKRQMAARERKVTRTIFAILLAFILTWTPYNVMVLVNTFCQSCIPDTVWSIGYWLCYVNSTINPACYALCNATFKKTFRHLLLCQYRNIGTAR
Alpha-2C adrenergic receptor (Homo sapiens), sequence (P18825 whole entry, looked up): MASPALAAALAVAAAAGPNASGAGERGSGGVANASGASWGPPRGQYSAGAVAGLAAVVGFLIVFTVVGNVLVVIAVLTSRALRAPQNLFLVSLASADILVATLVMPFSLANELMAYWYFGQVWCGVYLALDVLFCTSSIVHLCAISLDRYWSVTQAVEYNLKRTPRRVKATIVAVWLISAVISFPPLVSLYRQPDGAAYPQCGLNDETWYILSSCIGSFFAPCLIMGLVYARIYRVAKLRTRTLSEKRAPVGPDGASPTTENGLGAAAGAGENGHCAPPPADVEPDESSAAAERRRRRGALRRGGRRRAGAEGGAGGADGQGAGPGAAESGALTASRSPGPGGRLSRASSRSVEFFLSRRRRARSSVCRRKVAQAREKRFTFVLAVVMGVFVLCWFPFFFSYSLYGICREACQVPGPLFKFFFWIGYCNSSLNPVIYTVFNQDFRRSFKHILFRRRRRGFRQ

Structure (SMILES) | cell count [1] | inhibition [1] | inhibition of aggregation [2] | nuclei count [2] [%] | inhibition [3] | nuclei count [3] [%] | fluorescence slope [4] | NADPH fluorescence slope [5] | fluorescence slope [6] | inhibition [7] | inhibition [8] | slope [9] | outcome [10]
CCOC(=O)c1c(C)oc2ccc(O)c(CN3CCCCC3)c12 | 376 | -0.9% (inactive) | -42.7% (inactive) | 102 | -90.5% (inactive) | 81.7 | -0.383 (inactive) | 2.5e-05 (inactive) | 0.00399 (inactive) | 17.3% (inactive) | 31.7% (inactive) | – | –
COc1ccc(CN2C(=O)CN=C2Nc2ccc(C)cc2C)cc1 | 809 | -7.5% (inactive) | -10.3% (inactive) | 122 | -3.6% (inactive) | 95.6 | -0.555 (inactive) | 6.9e-05 (inactive) | 0.00584 (inactive) | 16.8% (inactive) | 23% (inactive) | – | –
COc1cc(C)c(Br)cc1S(=O)(=O)N1CCOCC1 | 397 | 6.3% (inactive) | 3.4% (inactive) | 106 | -68.9% (inactive) | 126 | -0.461 (inactive) | -4.2e-05 (inactive) | – | 11.9% (inactive) | 4.48% (inactive) | 0.00698 (inactive) | inactive
COc1ccc2c(c1)CCc1c(C(=O)NCc3cccnc3)noc1-2 | 358 | 5.4% (inactive) | -6.5% (inactive) | 103 | -85.6% (inactive) | 89.1 | -0.462 (inactive) | -0.000203 (inactive) | 0.00462 (inactive) | -37.2% (inactive) | -67.9% (inactive) | – | –
Cc1ccc(C)n1-c1ccc(N2CCOCC2)cc1 | 406 | 1% (inactive) | 14.3% (inactive) | 99.8 | -44.4% (inactive) | 111 | -0.345 (inactive) | -5.6e-05 (inactive) | 0.00513 (inactive) | 11.4% (inactive) | 8.15% (inactive) | – | –
Cc1cc(NCCN(C)C)n2nc(-c3cccs3)cc2n1 | 597 | 7.8% (inactive) | 6.4% (inactive) | 102 | -69% (inactive) | 114 | -0.335 (inactive) | -6.9e-05 (inactive) | 0.00655 (inactive) | -3.67% (inactive) | 1.86% (inactive) | – | –
COc1ccc(-c2cc(C(=O)NCc3ccc(Cl)cc3)no2)cc1OC | 358 | -2.5% (inactive) | -5.6% (inactive) | 106 | 41% (inactive) | 106 | -0.19 (inactive) | -1.3e-05 (inactive) | 0.00727 (inactive) | 14.3% (inactive) | -8.76% (inactive) | – | –
CCOC(=O)c1cnc(-n2nc(C)cc2C)nc1Nc1ccc(N(C)C)cc1 | 603 | -15.5% (inactive) | 30.6% (inactive) | 84 | -51.8% (inactive) | 88.2 | -0.574 (inactive) | -4.7e-05 (inactive) | 0.00563 (inactive) | 4.06% (inactive) | 4.11% (inactive) | – | –
COc1cccc(OCC(O)CN2CCN(CCO)CC2)c1 (centres undefined) | 383 | -1% (inactive) | -24.6% (inactive) | 105 | -46.4% (inactive) | 102 | -0.475 (inactive) | -0.000292 (inactive) | 0.00352 (inactive) | 8.25% (inactive) | 13.5% (inactive) | – | –
Cc1onc(-c2ccccc2Cl)c1C(=O)Nc1cccc(-c2cn3cccnc3n2)c1 | 369 | -10.3% (inactive) | 7.8% (inactive) | 100 | -4% (inactive) | 109 | -0.0447 (inactive) | -9.5e-06 (inactive) | 0.00573 (inactive) | 7.13% (inactive) | 1.48% (inactive) | – | –
Cc1cc(Cl)ccc1OCCCC(=O)N1CCOCC1 | 571 | -1.5% (inactive) | -0.1% (inactive) | 94.9 | -29.2% (inactive) | 112 | -0.503 (inactive) | -0.000205 (inactive) | 0.00464 (inactive) | -29.3% (inactive) | -72.8% (inactive) | – | –
Cc1csc(OCc2ccc(C#N)cc2)n1 | 636 | -4.4% (inactive) | -1.8% (inactive) | 97.8 | -4.8% (inactive) | 114 | -0.6 (inactive) | -3.4e-05 (inactive) | 0.0082 (inactive) | 7.71% (inactive) | 5.79% (inactive) | – | –
Cc1cccc(C)c1NC(=O)CC(NCc1ccco1)C(=O)O (centres undefined) | 623 | -8.3% (inactive) | -5.4% (inactive) | 71.3 | 26.5% (inactive) | 105 | -0.364 (inactive) | -6.5e-05 (inactive) | 0.00596 (inactive) | 10.4% (inactive) | 23.1% (inactive) | – | –
O=C(CCCCC(=O)NCc1cccs1)NCc1cccs1 | 681 | -12.6% (inactive) | -3.7% (inactive) | 110 | 0.6% (inactive) | 88.9 | -0.571 (inactive) | 3.2e-05 (inactive) | 0.00493 (inactive) | -6.61% (inactive) | 0.312% (inactive) | – | –
O=C(CN1C(=O)CCSc2ccccc21)Nc1ccc(F)cc1 | 312 | 0.7% (inactive) | -6% (inactive) | 100 | -8.3% (inactive) | 110 | -0.473 (inactive) | 4.1e-05 (inactive) | 0.00664 (inactive) | -6.29% (inactive) | 2.08% (inactive) | – | –
CC(c1ccco1)N(C(=O)c1ccc(S(=O)(=O)N2CCCCC2)cc1)c1ccccn1 (centres undefined) | 265 | 18.1% (inactive) | 13.8% (inactive) | 109 | -32.7% (inactive) | 105 | -0.506 (inactive) | -0.000211 (active) | 0.0101 (inactive) | 6.94% (inactive) | 8.51% (inactive) | – | –
O=C(Nc1ccccc1C(=O)NCC1CCCO1)c1ccco1 (centres undefined) | 304 | -8% (inactive) | -23.2% (inactive) | 95.5 | -50.7% (inactive) | 123 | -0.458 (inactive) | 2.2e-05 (inactive) | 0.00531 (inactive) | 9.09% (inactive) | 15.4% (inactive) | – | –
Cc1ncc(CO)c2c1OC(C)(C)OC2 | 373 | 2.5% (inactive) | -26.3% (inactive) | 106 | -39.2% (inactive) | 97.7 | -0.515 (inactive) | -0.0002 (inactive) | 0.00488 (inactive) | 8.62% (inactive) | 15.1% (inactive) | – | –
CSC1=C(C#N)C(c2ccc(C)cc2)C2=C(CCCC2=O)N1 (centres undefined) | 322 | -15.9% (inactive) | -19.6% (inactive) | 100 | 17.3% (inactive) | 109 | -0.557 (inactive) | -5.6e-05 (inactive) | 0.00661 (inactive) | 8.18% (inactive) | 19.7% (inactive) | – | –
Cn1c(Cc2csc(N)n2)nnc1SCC(=O)NCc1ccccc1 | 447 | 7.3% (inactive) | 9.5% (inactive) | 95.3 | -12.6% (inactive) | 118 | -0.58 (inactive) | -9.4e-06 (inactive) | 0.00622 (inactive) | -2.1% (inactive) | 13.3% (inactive) | – | –
CCOc1ccc2nc(SCC#N)c(C#N)cc2c1 | 430 | 3.1% (inactive) | -3.9% (inactive) | 14.5 | 9.9% (inactive) | 114 | -0.561 (inactive) | -1.4e-05 (inactive) | 0.00501 (inactive) | -56.3% (inactive) | -93.9% (inactive) | – | –
CC(=O)OCC(=O)c1ccc2ccn(C(C)=O)c2c1 | 544 | 1.6% (inactive) | -17.9% (inactive) | 102 | -19.1% (inactive) | 95.5 | -0.258 (inactive) | -1.1e-05 (inactive) | 0.00624 (inactive) | 4.56% (inactive) | -8.58% (inactive) | – | –
O=C(Nc1ccc(N2CCOCC2)cc1)Nc1ccc2nc(-c3ccco3)c(-c3ccco3)nc2c1 | 695 | -0.7% (inactive) | -8.6% (inactive) | 98.1 | -177% (inactive) | 140 | -0.516 (inactive) | -5.3e-05 (inactive) | 0.00225 (inactive) | 38.7% (inactive) | 0.682% (inactive) | – | –
Cc1nc(Nc2nc(=O)c3ccccc3n2C)nc2c(C)cccc12 | 594 | 5.2% (inactive) | -282% (inactive) | 73.9 | -112% (inactive) | 156 | -0.348 (inactive) | -5e-06 (inactive) | 0.00486 (inactive) | 14.6% (inactive) | 22.9% (inactive) | – | –
CC(C(=O)OCn1nnc2ccccc2c1=O)N1C(=O)c2ccccc2C1=O (centres undefined) | 532 | -15.6% (inactive) | 13.2% (inactive) | 84.6 | 15.7% (inactive) | 76.4 | -0.62 (inactive) | 2e-05 (inactive) | 0.00486 (inactive) | 12.3% (inactive) | 21.1% (inactive) | – | –
CN(C=O)CP(=O)(O)CCN1CCCC1=O | 447 | 7% (inactive) | 19.4% (inactive) | 90.6 | 27% (inactive) | 106 | -0.589 (inactive) | -5.8e-05 (inactive) | 0.00412 (inactive) | 14.6% (inactive) | 25.4% (inactive) | – | –
Cc1cc(NC(=O)c2cc(-c3ccco3)on2)n(-c2ccccc2)n1 | 326 | 6.8% (inactive) | 6.4% (inactive) | 105 | -56.3% (inactive) | 121 | -0.466 (inactive) | -2.4e-05 (inactive) | 0.00551 (inactive) | 17.5% (inactive) | 12.9% (inactive) | – | –
COC(=O)CCc1c(C)c(C#N)c2nc3ccccc3n2c1N1CCCC1 | 490 | -2.7% (inactive) | 9.1% (inactive) | 103 | -103% (inactive) | 159 | -0.0763 (active) | -4e-06 (inactive) | 0.00578 (inactive) | 15% (inactive) | -5.51% (inactive) | – | –
